Measured values as given in ChEMBL document CHEMBL1671684, “In vitro resistance profile of the hepatitis C virus NS3/4A protease inhibitor TMC435” (Antimicrob Agents Chemother, 2010).

The molecules below were run on Hepatitis C virus (assay: Ratio of EC50 for Hepatitis C virus subtype 1b expressing NS3 A156V mutant to EC50 for Hepatitis C virus subtype 1b expressing WT NS3 infected in HuH7 cells after 48 hrs by luciferase reporter assay). Conditions: not given.
Format: functional, Hepacivirus hominis, genotype 1b, Huh-7
In short: (§1)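 Genotype 1b con1 subgenomic bicistronic replicon (clone ET) with luciferase reporter and adaptive mutations E1202G, T1280I, K1846T, carrying site-directed NS3 single or double mutations. 10 μg wild-type or mutant replicon RNA electroporated into Huh7-lunet cells, seeded 4,000 cells/well over a nine-point inhibitor dilution series, 48 h at 37°C, 5% CO2, then luminescence read. EC50 taken as median of individual experiments; fold change relative to parental replicon EC50.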

| SMILES | Ratio EC50 |
| --- | --- |
| CC(C)(C)NC(=O)N[C@H](C(=O)N1C[C@H]2[C@@H]([C@H]1C(=O)NC(CC1CCC1)C(=O)C(N)=O)C2(C)C)C(C)(C)C (stereo partly specified) [BOCEPREVIR] | 75 |

Each molecule was assayed on Hepatitis C virus (assay: Antiviral activity against Hepatitis C virus subtype 1b expressing NS3 D168Y mutant infected in HuH7 cells after 48 hrs by luciferase reporter assay). Conditions: genotype 1b, Huh-7, 48 h.
Format: functional, organism-based, Hepacivirus hominis
In short: as §1

| SMILES | EC50 [µM] |
| --- | --- |
| CC(C)(C)NC(=O)N[C@H](C(=O)N1C[C@H]2[C@@H]([C@H]1C(=O)NC(CC1CCC1)C(=O)C(N)=O)C2(C)C)C(C)(C)C (stereo partly specified) [BOCEPREVIR] | 0.193 |

The molecules below were run on Hepatitis C virus (assay: Ratio of EC50 for Hepatitis C virus subtype 1b expressing NS3 T54S mutant to EC50 for Hepatitis C virus subtype 1b expressing WT NS3 infected in HuH7 cells after 48 hrs by luciferase reporter assay). Conditions: not given.
Format: functional, Hepacivirus hominis, genotype 1b, Huh-7
In short: (§2)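 Transient replicon assay: site-directed single or multiple NS3 mutations engineered into genotype 1b (con1, clone ET) subgenomic bicistronic replicon with luciferase reporter and adaptive mutations E1202G, T1280I, K1846T. Huh7-lunet cells electroporated with 10 μg wild-type or mutant replicon RNA, seeded 4,000 cells/well with nine-point inhibitor dilution; 48 h, 37°C, 5% CO2; luminescence read-out. EC50 as median of individual experiments; fold change versus parental replicon EC50.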

| SMILES | Ratio EC50 |
| --- | --- |
| CC(C)(C)NC(=O)N[C@H](C(=O)N1C[C@H]2[C@@H]([C@H]1C(=O)NC(CC1CCC1)C(=O)C(N)=O)C2(C)C)C(C)(C)C (stereo partly specified) [BOCEPREVIR] | 8.5 |

The molecules below were run on Hepatitis C virus (assay: Ratio of EC50 for Hepatitis C virus subtype 1b expressing NS3 Q80R mutant to EC50 for Hepatitis C virus subtype 1b expressing WT NS3 infected in HuH7 cells after 48 hrs by luciferase reporter assay). Conditions: not given.
Format: functional, Hepacivirus hominis, genotype 1b, Huh-7
In short: as §2

| SMILES | Ratio EC50 |
| --- | --- |
| CC(C)(C)NC(=O)N[C@H](C(=O)N1C[C@H]2[C@@H]([C@H]1C(=O)NC(CC1CCC1)C(=O)C(N)=O)C2(C)C)C(C)(C)C (stereo partly specified) [BOCEPREVIR] | 0.5 |

What follows are molecules tested on Hepatitis C virus (assay: Antiviral activity against Hepatitis C virus subtype 1b expressing NS3 D168H mutant infected in HuH7 cells after 48 hrs by luciferase reporter assay). Conditions: genotype 1b, Huh-7, 48 h.
Format: functional, organism-based, Hepacivirus hominis
In short: as §1

| SMILES | EC50 [µM] |
| --- | --- |
| CC(C)(C)NC(=O)N[C@H](C(=O)N1C[C@H]2[C@@H]([C@H]1C(=O)NC(CC1CCC1)C(=O)C(N)=O)C2(C)C)C(C)(C)C (stereo partly specified) [BOCEPREVIR] | 0.073 |

These molecules were tested on Hepatitis C virus (assay: Ratio of EC50 for Hepatitis C virus subtype 1b expressing NS3 D168V mutant to EC50 for Hepatitis C virus subtype 1b expressing WT NS3 infected in HuH7 cells after 48 hrs by luciferase reporter assay). Conditions: not given.
Format: functional, Hepacivirus hominis, genotype 1b, Huh-7
In short: as §2

| SMILES | Ratio EC50 |
| --- | --- |
| CC(C)(C)NC(=O)N[C@H](C(=O)N1C[C@H]2[C@@H]([C@H]1C(=O)NC(CC1CCC1)C(=O)C(N)=O)C2(C)C)C(C)(C)C (stereo partly specified) [BOCEPREVIR] | 0.5 |

These molecules were tested on Hepatitis C virus (assay: Antiviral activity against Hepatitis C virus subtype 1b expressing NS3 Q80G mutant infected in HuH7 cells after 48 hrs by luciferase reporter assay). Conditions: genotype 1b, Huh-7, 48 h.
Format: functional, organism-based, Hepacivirus hominis
In short: as §1

| SMILES | EC50 [µM] |
| --- | --- |
| CC(C)(C)NC(=O)N[C@H](C(=O)N1C[C@H]2[C@@H]([C@H]1C(=O)NC(CC1CCC1)C(=O)C(N)=O)C2(C)C)C(C)(C)C (stereo partly specified) [BOCEPREVIR] | 0.127 |

The molecules below were run on Hepatitis C virus (assay: Ratio of EC50 for Hepatitis C virus subtype 1b expressing NS3 A156S mutant to EC50 for Hepatitis C virus subtype 1b expressing WT NS3 infected in HuH7 cells after 48 hrs by luciferase reporter assay). Conditions: not given.
Format: functional, Hepacivirus hominis, genotype 1b, Huh-7
In short: as §1

| SMILES | Ratio EC50 |
| --- | --- |
| CC(C)(C)NC(=O)N[C@H](C(=O)N1C[C@H]2[C@@H]([C@H]1C(=O)NC(CC1CCC1)C(=O)C(N)=O)C2(C)C)C(C)(C)C (stereo partly specified) [BOCEPREVIR] | 3.5 |

What follows are molecules tested on Hepatitis C virus (assay: Ratio of EC50 for Hepatitis C virus subtype 1b expressing NS3 R155Q mutant to EC50 for Hepatitis C virus subtype 1b expressing WT NS3 infected in HuH7 cells after 48 hrs by luciferase reporter assay). Conditions: not given.
Format: functional, Hepacivirus hominis, genotype 1b, Huh-7
In short: as §2

| SMILES | Ratio EC50 |
| --- | --- |
| CC(C)(C)NC(=O)N[C@H](C(=O)N1C[C@H]2[C@@H]([C@H]1C(=O)NC(CC1CCC1)C(=O)C(N)=O)C2(C)C)C(C)(C)C (stereo partly specified) [BOCEPREVIR] | 1.4 |

The molecules below were run on Hepatitis C virus (assay: Ratio of EC50 for Hepatitis C virus subtype 1b expressing NS3 D168Y mutant to EC50 for Hepatitis C virus subtype 1b expressing WT NS3 infected in HuH7 cells after 48 hrs by luciferase reporter assay). Conditions: not given.
Format: functional, Hepacivirus hominis, genotype 1b, Huh-7
In short: as §2

| SMILES | Ratio EC50 |
| --- | --- |
| CC(C)(C)NC(=O)N[C@H](C(=O)N1C[C@H]2[C@@H]([C@H]1C(=O)NC(CC1CCC1)C(=O)C(N)=O)C2(C)C)C(C)(C)C (stereo partly specified) [BOCEPREVIR] | 2.4 |

What follows are molecules tested on Hepatitis C virus (assay: Ratio of EC50 for Hepatitis C virus subtype 1b expressing NS3 Q80G mutant to EC50 for Hepatitis C virus subtype 1b expressing WT NS3 infected in HuH7 cells after 48 hrs by luciferase reporter assay). Conditions: not given.
Format: functional, Hepacivirus hominis, genotype 1b, Huh-7
In short: as §2

| SMILES | Ratio EC50 |
| --- | --- |
| CC(C)(C)NC(=O)N[C@H](C(=O)N1C[C@H]2[C@@H]([C@H]1C(=O)NC(CC1CCC1)C(=O)C(N)=O)C2(C)C)C(C)(C)C (stereo partly specified) [BOCEPREVIR] | 1.2 |

Each molecule was assayed on Hepatitis C virus (assay: Antiviral activity against Hepatitis C virus subtype 1b expressing NS3 R155I mutant infected in HuH7 cells after 48 hrs by luciferase reporter assay). Conditions: genotype 1b, Huh-7, 48 h.
Format: functional, organism-based, Hepacivirus hominis
In short: as §1

| SMILES | EC50 [µM] |
| --- | --- |
| CC(C)(C)NC(=O)N[C@H](C(=O)N1C[C@H]2[C@@H]([C@H]1C(=O)NC(CC1CCC1)C(=O)C(N)=O)C2(C)C)C(C)(C)C (stereo partly specified) [BOCEPREVIR] | 5.34 |

Each molecule was assayed on Hepatitis C virus (assay: Antiviral activity against Hepatitis C virus subtype 1b expressing NS3 T54S mutant infected in HuH7 cells after 48 hrs by luciferase reporter assay). Conditions: genotype 1b, Huh-7, 48 h.
Format: functional, organism-based, Hepacivirus hominis
In short: as §1

| SMILES | EC50 [µM] |
| --- | --- |
| CC(C)(C)NC(=O)N[C@H](C(=O)N1C[C@H]2[C@@H]([C@H]1C(=O)NC(CC1CCC1)C(=O)C(N)=O)C2(C)C)C(C)(C)C (stereo partly specified) [BOCEPREVIR] | 1.11 |

These molecules were tested on Hepatitis C virus (assay: Antiviral activity against Hepatitis C virus subtype 1b expressing NS3 R155G mutant infected in HuH7 cells after 48 hrs by luciferase reporter assay). Conditions: genotype 1b, Huh-7, 48 h.
Format: functional, organism-based, Hepacivirus hominis
In short: as §1

| SMILES | EC50 [µM] |
| --- | --- |
| CC(C)(C)NC(=O)N[C@H](C(=O)N1C[C@H]2[C@@H]([C@H]1C(=O)NC(CC1CCC1)C(=O)C(N)=O)C2(C)C)C(C)(C)C (stereo partly specified) [BOCEPREVIR] | 4.47 |

These molecules were tested on Hepatitis C virus (assay: Ratio of EC50 for Hepatitis C virus subtype 1b expressing NS3 D168T mutant to EC50 for Hepatitis C virus subtype 1b expressing WT NS3 infected in HuH7 cells after 48 hrs by luciferase reporter assay). Conditions: not given.
Format: functional, Hepacivirus hominis, genotype 1b, Huh-7
In short: as §2

| SMILES | Ratio EC50 |
| --- | --- |
| CC(C)(C)NC(=O)N[C@H](C(=O)N1C[C@H]2[C@@H]([C@H]1C(=O)NC(CC1CCC1)C(=O)C(N)=O)C2(C)C)C(C)(C)C (stereo partly specified) [BOCEPREVIR] | 1.1 |

The molecules below were run on Hepatitis C virus (assay: Antiviral activity against Hepatitis C virus subtype 1b expressing NS3 Q80R mutant infected in HuH7 cells after 48 hrs by luciferase reporter assay). Conditions: genotype 1b, Huh-7, 48 h.
Format: functional, organism-based, Hepacivirus hominis
In short: as §1

| SMILES | EC50 [µM] |
| --- | --- |
| CC(C)(C)NC(=O)N[C@H](C(=O)N1C[C@H]2[C@@H]([C@H]1C(=O)NC(CC1CCC1)C(=O)C(N)=O)C2(C)C)C(C)(C)C (stereo partly specified) [BOCEPREVIR] | 0.085 |
